Source: PubChem
Sampled rows, rich in hits. Any-hit rate of the full collection: about 2%.
PglD DTNB – PglD (C. jejuni) enzyme inhibition | purified PglD enzyme, DTNB colorimetric CoA detection | inhibition, % at 12.5 µM | 360,000 compounds, 0.098% hits; in the data active = inhibition above about 16%, passing the limit was not always enough; inconclusive = no clear call, values can overlap the other calls
RAD52 inh – blocks human RAD52 DNA annealing. P43351. recombinant RAD52 DNA annealing, FRET fluorescence. inhibition, % at 18.7 µM. 360,000 compounds, 0.46% hits. AID 651710;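 active = every replicate showing at least 50% inhibition; inconclusive = mean inhibition at least 50% but not in every replicate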
RAD54 inh – inhibitors of human RAD54 branch migration; inhibition, % at 10.4 µM; RAD54 Holliday junction branch migration, FAM/BHQ fluorescence; 360,000 compounds, 0.14% hits; Q92698;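 active = mean normalized replicate activity at least 40 and at least half of replicates scoring 40 or more; inconclusive = only one of the two criteria met; inactive = mean below 40 and under half of replicates reaching 40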;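 also: inhibitors cause a drop in the FAM fluorescence signal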
Target sequence (Q92698 whole entry, looked up): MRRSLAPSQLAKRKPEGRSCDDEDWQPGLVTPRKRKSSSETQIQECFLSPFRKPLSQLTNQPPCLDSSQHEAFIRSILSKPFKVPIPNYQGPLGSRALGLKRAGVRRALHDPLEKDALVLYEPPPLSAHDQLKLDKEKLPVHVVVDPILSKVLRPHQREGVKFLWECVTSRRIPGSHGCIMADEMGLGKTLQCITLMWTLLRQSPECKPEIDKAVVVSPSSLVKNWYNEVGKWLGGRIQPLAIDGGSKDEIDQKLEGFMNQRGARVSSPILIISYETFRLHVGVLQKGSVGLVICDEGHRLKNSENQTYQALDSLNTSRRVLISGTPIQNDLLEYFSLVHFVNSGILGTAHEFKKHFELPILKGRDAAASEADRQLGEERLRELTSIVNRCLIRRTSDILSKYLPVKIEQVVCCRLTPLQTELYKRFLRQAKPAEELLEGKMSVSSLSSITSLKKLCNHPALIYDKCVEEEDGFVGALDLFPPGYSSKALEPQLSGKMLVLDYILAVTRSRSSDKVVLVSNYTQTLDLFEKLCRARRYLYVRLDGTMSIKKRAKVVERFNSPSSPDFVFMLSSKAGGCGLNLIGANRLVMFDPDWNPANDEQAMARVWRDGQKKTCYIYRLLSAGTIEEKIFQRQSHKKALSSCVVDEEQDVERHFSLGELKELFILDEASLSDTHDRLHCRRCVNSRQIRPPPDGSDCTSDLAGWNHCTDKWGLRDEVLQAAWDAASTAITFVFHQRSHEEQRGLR
Xi reactivation – activators of X-chromosome reactivation in mouse fibroblasts; XiGFP mouse fibroblasts, % GFP-positive cells imaging, 3 d; cells co-treated with 5-aza-dC sensitizer; scaled so ellipticine positive control = 100%; activation, % at 7.58 µM; 360,000 compounds, 0.055% hits;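 active = mean normalized replicate activation at least 10% and every replicate at or above 10%; inconclusive = only one of the two criteria met; inactive = mean below 10% and not all replicates reach 10%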
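Schedule: 3 d treatment, 15 min room-temperature fixation; system: 68-5-11 XiGFP fibroblast line; buffer or medium: DMEM plus 5-aza-dC sensitizer; control set: ellipticine 6 µM positive control; compound: one concentration, pinned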
E-selectin induc – E-selectin induction on HUVECs. P16581. HUVEC E-selectin immunofluorescence imaging; normalized: neutral wells 0, TNF-alpha wells 100. 260,000 compounds, 0.37% hits. activation, % at 7.58 µM;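 active = mean E-selectin-positive cell signal at least 10% of the positive control, reached in at least 60% of replicates, without over 20% cell loss; inconclusive = no rule given, readout overlaps actives, possibly toxicity-flagged; inactive = the rest, including those meeting only one limit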
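assay system = HUVEC, human umbilical vein endothelial cells | input = 3,000 HUVEC seeded per well | medium = EGM-2 growth medium on 0.1% gelatin-coated wells | dosing = one compound dose added by pin transfer | signal = immunofluorescence imaging | read-out basis = % PE-positive cells | control set = TNF-alpha, DMSO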
rRNA inh HTS – inhibits bacterial ribosomal RNA function over humanized ribosomes; GFP signal change (wild-type ribosome), % (concentration not given with the values); 350,000 compounds, 1.6% hits; E. coli WT GFP vs humanized-ribosome RFP mutants, fluorescence, 24 h; active compounds read low; DMSO median 0, no signal -100;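 active = significant combined selectivity score with lowered wild-type GFP, culture density cut under 30%, mutant RFP and density less affected; inactive = any of these conditions unmet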
Large screens that a line does not name were inactive; ! = not confirmed by another sample.

O=C(Cc1ccccn1)NCC[C@H]1CC[C@H](NS(=O)(=O)c2ccccc2)[C@H](CO)O1	none
CC(=O)Nc1ccc(-c2csc(N/N=C(/C)c3ccccc3)n2)cc1	none (no result: PglD DTNB, RAD54 inh, E-selectin induc)
Cn1nc(-c2ccccc2)cc1NC(=O)Nc1ccc(C(C)(C)C)cc1	none (no result: PglD DTNB, RAD54 inh, E-selectin induc)
CCOc1ccc(/C=N/NC(=S)NC2CC3CCC2C3)cc1 (stereo unspecified)	rRNA inh HTS -17
C[C@H](CO)N1C[C@H](C)[C@H](CN(C)Cc2ccc3c(c2)OCO3)Oc2ccc(NC(=O)Cc3cn(C)c4ccccc34)cc2C1=O	E-selectin induc 43.1
Cn1cccc1/C=C1\SC(=S)N(NC(=O)c2ccccc2)C1=O	none (no result: PglD DTNB, RAD54 inh, E-selectin induc)
O=C(Nc1ccc(N2CCOCC2)c(S(=O)(=O)Nc2cc(Cl)ccc2Cl)c1)c1cccnc1	rRNA inh HTS -35
COC(=O)[C@@H](NS(=O)(=O)c1cc(Br)ccc1Br)C(C)C	rRNA inh HTS -26
Cc1ccc(C)c(CSC2=NN3CCCC(=O)N=C3S2)c1	Xi reactivation 18.8 (no result: PglD DTNB, RAD54 inh)
COc1cnc(-c2ccccn2)nc1Oc1cccc(Cl)c1	none (no result: RAD52 inh, Xi reactivation, E-selectin induc, rRNA inh HTS)
Cc1noc(C)c1NC(=O)N(C)C[C@H]1Oc2c(cccc2N(C)C)C(=O)N([C@@H](C)CO)C[C@H]1C	none
COc1ccc(S(=O)(=O)Nc2cccc3c2O[C@H](CN(C)C(=O)Nc2cccc4ccccc24)[C@@H](C)CN([C@H](C)CO)C3=O)cc1	E-selectin induc 28 (no result: PglD DTNB, RAD52 inh, RAD54 inh)
N#Cc1cccc(-c2ccc(C3[C@H]4CNC[C@@H]3N4Cc3cc(-c4ccccc4)on3)cc2)c1 (stereo partly specified)	RAD52 inh 63 (no result: PglD DTNB, RAD54 inh)
CCCN1C[C@@H](C)[C@@H](OC)CN(C)C(=O)c2ccc(NC(=O)Nc3cccc(OC)c3)cc2OC[C@@H]1C	RAD52 inh 68
CCC(=O)N1CC(=O)N2[C@@H](CO)[C@@H](c3ccc(-c4ccccc4F)cc3)[C@@H]2C1	Xi reactivation inconclusive (no result: PglD DTNB, RAD54 inh)
C[C@H]1CN([C@@H](C)CO)C(=O)c2cccc(NC(=O)c3cnccn3)c2O[C@@H]1CN(C)CC1CC1	none
CC1CN(S(=O)(=O)c2cccc(C(=O)N(C)C3CCN(C)CC3)c2)CC(C)O1 (stereo unspecified)	none (no result: PglD DTNB, rRNA inh HTS)
COc1cccc(NC(=O)Nc2ccc3c(c2)C(=O)N(C)C[C@@H](OC)[C@@H](C)CN(CC2CC2)[C@@H](C)CO3)c1	RAD52 inh 70
CC1CC(C)CN(C(=O)c2nn(C)c3c2CS(=O)(=O)c2ccccc2-3)C1 (stereo unspecified)	E-selectin induc 94.9
CO[C@@H]1CN(C)C(=O)c2cc(NC(C)=O)ccc2OC[C@H](C)N(C(=O)c2ccc(F)cc2)C[C@@H]1C	none
CN(C)CCCn1c(N)c(S(=O)(=O)c2ccccc2)c2nc3ccccc3nc21	rRNA inh HTS -27.7
Cc1nc2ccccc2nc1N1CCCC1	none
C=CCOc1ccc(CNc2ccc3[nH]c(=O)[nH]c3c2)cc1	rRNA inh HTS -14 (no result: PglD DTNB, RAD54 inh)
C[C@@H]1CN([C@@H](C)CO)C(=O)Cc2cc(NS(=O)(=O)c3cccs3)ccc2O[C@H]1CN(C)Cc1ccc(C(=O)O)cc1	none (no result: E-selectin induc)
CC(C)(C)C(=O)c1c(N)[nH]c(C(=O)c2ccccc2)c1-c1ccc(Cl)cc1	none (no result: PglD DTNB, RAD54 inh)
Cc1ccc(NC(=O)CN2CCN(Cc3ccccc3)CC2)c(Br)c1	rRNA inh HTS -23 (no result: E-selectin induc)
Nc1[nH]n2c(=O)cc(-c3ccccc3)nc2c1N=Nc1ccccc1	none (no result: RAD52 inh, Xi reactivation, E-selectin induc, rRNA inh HTS)
CCCC1c2ccsc2CCN1C(=S)NC (stereo unspecified)	rRNA inh HTS -36 (no result: PglD DTNB, RAD54 inh, E-selectin induc)
COc1ccc(S(=O)(=O)Nc2ccc3c(c2)CC(=O)N([C@H](C)CO)C[C@@H](C)[C@@H](CN(C)S(=O)(=O)c2c(C)noc2C)O3)cc1	none
OC[C@H]1[C@H](c2ccc(/C=C/c3ccccc3)cc2)[C@H]2CN(Cc3cccnc3)CCCCN21	RAD52 inh 53.3
CCOc1ccc(NC(=O)CN2C(=O)COc3ccc(S(=O)(=O)N4CCCC4)cc32)cc1	rRNA inh HTS -22.6
COc1cc(C(=O)ON=C2C3CC4CC(C3)CC2C4)cc(OC)c1OC	rRNA inh HTS -22 (no result: E-selectin induc)
COc1ccc(-c2nc3ccc(C)cn3c2CC2CCCCC2)cc1OC	rRNA inh HTS -29
O=C(CN1CCCC1)Nc1ccccc1Sc1ccc(Cl)cc1	rRNA inh HTS -42 (no result: PglD DTNB, RAD54 inh)
CC(C)Oc1cc(C(=O)N2CCC(N3CCCCC3)CC2)ccc1Nc1nnc(Cl)c(Nc2ccccc2S(C)(=O)=O)n1	none (no result: RAD52 inh, Xi reactivation, E-selectin induc, rRNA inh HTS)
O=C1C(Cl)=C(NCCc2ccccc2)C(=O)c2ccccc21	rRNA inh HTS -37.2
CC(=O)c1ccc2c(c1)N(CCCN1CCC(CCO)CC1)c1ccccc1S2	none
COc1ccccc1C#Cc1ccc2c(c1)O[C@H](CN(C)Cc1cncnc1)[C@@H](C)CN([C@H](C)CO)S2(=O)=O	Xi reactivation 25.6
COC(=O)[C@]1(C)CCC[C@@]2(C)C3CC[C@@]4(C)C[C@]3(CCC21)CC(=O)N4 (stereo partly specified)	rRNA inh HTS -28
CCCNC(=O)Nc1ccc2c(c1)C(=O)N(C)C[C@H](OC)[C@@H](C)CN[C@@H](C)CO2	none
C[C@H](CO)N1C[C@H](C)[C@H](CN(C)S(=O)(=O)c2ccc(Cl)cc2)Oc2ccc(NC(=O)NC3CCCCC3)cc2C1=O	E-selectin induc 436
C[C@H]1CCCCO[C@@H](CN(C)Cc2ccc3c(c2)OCO3)[C@@H](C)CN([C@@H](C)CO)C(=O)c2cc(NS(=O)(=O)c3ccc(Cl)cc3)ccc2O1	RAD52 inh 55! (no result: E-selectin induc)
COc1ccc(C#Cc2ccc([C@@H]3[C@H](CO)N4CCCCN(C)C[C@@H]34)cc2)cc1	RAD52 inh 63
C[C@H](CO)N1C[C@H](C)[C@H](CN(C)S(=O)(=O)c2ccc(Cl)cc2)OCCCC[C@H](C)Oc2ccc(NS(=O)(=O)c3cccs3)cc2C1=O	none
O=C(Nc1ccc(NC(=O)N2CCN(c3ccccc3O)CC2)cc1)N1CCN(c2ccccc2O)CC1	rRNA inh HTS -19.8
COc1ccc(C#Cc2ccc3c(c2)O[C@@H](CN(C)S(=O)(=O)c2ccccc2F)[C@@H](C)CN([C@H](C)CO)S3(=O)=O)cc1	none
CN(C)CC#Cc1ccc([C@H]2[C@@H](CO)N3CCCCN(CC4CC4)C[C@@H]23)cc1	RAD52 inh 61
COc1ccc(CNC(=O)N(C)C[C@@H]2OCc3ccccc3-c3c(n(C)c4ccccc34)C(=O)N([C@@H](C)CO)C[C@@H]2C)cc1	rRNA inh HTS -19! (no result: PglD DTNB, RAD54 inh)
CN(C)S(=O)(=O)c1ccc(-c2csc(N/N=C/c3ccco3)n2)cc1	rRNA inh HTS -20 (no result: PglD DTNB, RAD54 inh, E-selectin induc)
CCc1ccc([C@@H]2CC=C(C(=O)O)[C@H](c3ccc(C)cc3)N2S(=O)(=O)c2ccc(C)cc2)cc1	rRNA inh HTS -24
COc1cccc(C2C(=O)c3ccccc3C2=O)c1	E-selectin induc 65.5
O=C(Cc1ccccc1)Nc1ccccc1N1CCN(c2ccccc2)CC1	rRNA inh HTS -22.7 (no result: Xi reactivation, E-selectin induc)
CC(C)C(=O)Nc1ccc2c(c1)C(=O)N(C)[C@H]1CC[C@H](CC(=O)NCCCN(C)C)O[C@H]1CO2	none (no result: RAD52 inh)
Cc1cccc(NC(=O)CCCCCN2C(=O)[C@@H]3Cc4ccccc4CN3C2=O)c1	none (no result: PglD DTNB, RAD54 inh)
O=C(C[C@@H]1C=C[C@@H](NC(=O)CC2CC2)[C@@H](CO)O1)NCc1ccccc1	none (no result: PglD DTNB, RAD54 inh)
CN(C)CCCN(C(=O)c1ccc2c(c1)OCCO2)c1nc2ccc(Cl)cc2s1	rRNA inh HTS -46.0
Cc1ccc(S(=O)(=O)N(C)C[C@@H]2Oc3ccc(NC(=O)Nc4ccccc4)cc3CC(=O)N([C@@H](C)CO)C[C@@H]2C)cc1	none (no result: E-selectin induc)
CC(=O)c1ccc(C(=O)Nc2sc3c(c2C(N)=O)CCN(Cc2ccccc2)C3)cc1	Xi reactivation 39
CC(C)Cc1csc(NC(=O)c2ccc(Br)cc2)c1C(=O)O	rRNA inh HTS -26 (no result: E-selectin induc)
